Published values pooled from the literature.
Compare with care: the assays were run in different laboratories.
Target: Ephrin type-A receptor 4 (EPHA4, Homo sapiens, UniProt P54764)

c1ccc(N2CCN(Cc3nc4ccccc4[nH]3)CC2)nc1 — remaining binding (cell-free assay, competition with immobilised ligand; 1 µM): 100%
CN(C)c1nccc(-c2cnc3ncccn23)n1 — remaining binding (binding; 1 µM): 100%
c1cncc(-c2cccc(Nc3nccc(NC4CCCCC4)n3)c2)c1 — remaining binding (binding, competition with immobilised ligand; 10 µM): 100%
CNCc1ccccc1-c1csc([C@@H](C)Nc2nc(C)nc3cc(OC)c(OC)cc23)c1 — remaining binding (cell-free assay, competition with immobilised ligand; 1 µM): 79%
CNC(=O)[C@@H]1CC[C@@H](n2c(-c3ccc4cnccc4c3)nc3ccc(C(=O)NCc4cccc(C(N)=O)c4)cc32)C1 — remaining binding (binding, competition with immobilised ligand; 1 µM): 98%
O=C(NCC1CCOCC1)c1n[nH]cc1NC(=O)c1c(F)cccc1F — remaining binding (binding, competition with immobilised ligand; 1 µM): 100%
CC(=O)Nc1c(C(C)=O)c(=O)n(C)c2nc(-c3ccc(Cl)cc3Cl)c(-c3ccc(Cl)cc3)cc12 — remaining binding (cell-free assay, competition with immobilised ligand; 1 µM): 96%
C[C@@H]1CCN(c2nccc(-c3cnn4ncccc34)n2)C1 — remaining binding (binding; 1 µM): 100%
O=C(NCCCN1CCOCC1)c1ccc(Nc2ncc(Cl)c(-c3ccc(Cl)s3)n2)cc1 — remaining binding (binding, competition with immobilised ligand; 1 µM): 89%
COc1cnc(Nc2cccc(S(N)(=O)=O)c2)nc1N1CCN(c2ccccc2)C(=O)C1 — remaining binding (binding, competition with immobilised ligand; 1 µM): 100%
O=C(NCCCN1CCOCC1)c1ccc(Nc2nccc(-c3cc4ccccc4s3)n2)cc1 — remaining binding (binding, competition with immobilised ligand; 1 µM): 82%
F[C@@H]1CCN(c2nccc(-c3cnn4ncccc34)n2)C1 — remaining binding (binding; 1 µM): 100%
O=C(Nc1ccc(Oc2ccc(F)cc2)cc1)N1CCc2ncccc2[C@H]1c1ccc(F)cc1 — remaining binding (cell-free assay, competition with immobilised ligand; 1 µM): 100%
N[C@@H]1CCN(c2nccc(-c3cnn4ncccc34)n2)C1 — remaining binding (binding; 1 µM): 97%
C[C@@H]1CN(c2cc(-c3n[nH]c4ccc(OC5(C)CC5)cc34)ncn2)C[C@H](C)O1 — remaining binding (cell-free assay, competition with immobilised ligand; 0.1 µM): 89%
Cc1cnc(Nc2ccc(C(=O)N3CCC(N4CCCC4)CC3)cc2)nc1-c1cc2ccccc2s1 — remaining binding (binding, competition with immobilised ligand; 1 µM): 57%
CN(CCCC(F)(F)F)c1nccc(-c2cnn3ncccc23)n1 — remaining binding (binding; 1 µM): 100%
O=C(NCc1ncc(C(F)(F)F)cc1Cl)c1ccc2c(c1)C1(CCS(=O)(=O)CC1)[C@H](C1CC1)N2S(=O)(=O)c1ccc(F)cc1 — remaining binding (cell-free assay, competition with immobilised ligand; 1 µM): 100%
Nc1ncc2c(n1)-c1c([nH]c3ccc(C#CC4CC4)cc13)CCCC2 — remaining binding (binding, competition with immobilised ligand; 1 µM): 100%
Cc1c(NC(=O)c2cc(C(N)=O)nc3cc(F)ccc23)c(C(F)(F)F)nn1Cc1ccc(C(C)(C)C)cc1 — remaining binding (cell-free assay, competition with immobilised ligand; 1 µM): 100%
CN(C)c1nccc(-c2cnn3ncccc23)n1 — remaining binding (binding; 1 µM): 99%
COc1ncc2cc3ccccc3nc2c1C#N — remaining binding (cell-free assay, competition with immobilised ligand; 5 µM): 100%
